In general, IC50 refers to the concentration that gives 50% inhibition.

Results on 16 compounds are retold here after ChEMBL document CHEMBL4699497, “Synthesis of indole-tethered [1,3,4]thiadiazolo and [1,3,4]oxadiazolo[3,2-a]pyrimidin-5-one hybrids as anti-pancreatic cancer agents” (Bioorg Med Chem Lett, 2020).

Each structure is given as a SMILES string. Some results are limits rather than exact numbers.

The subject of the assay is PANC-1. As to the kind of experiment: Cytotoxicity against human PANC1 cells assessed as reduction in cell viability measured after 48 hrs by MTS assay. As to conditions: for IC50: PANC-1, 48 h. It counts as functional, cell-based. A digest of the protocol:
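Human PANC-1 pancreatic cancer cells exposed to a range of doses of each compound for 48 h. Surviving cells quantified by MTS viability read-out, and IC50 derived from the dose-response curves.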
On the technique in general: Formazan colour is commonly taken as a measure of viable cells.

As for `O=c1c(-n2ccc3ccccc32)cnc2sc(-c3ccc(Cl)cc3)nn12`, the IC50 is greater than 100 µM.
Consider `Cc1cc2ccccc2n1-c1cnc2sc(-c3cccc(Br)c3)nn2c1=O`, for which the IC50 is greater than 100 µM.
For the compound `O=c1c(-n2ccc3ccccc32)cnc2oc(-c3ccc(Cl)cc3)nn12`, the inhibition entry is “Dose-dependent effect” and the 50% inhibitory concentration (IC50) is 94.9 µM.
On to `O=c1c(-n2ccc3ccccc32)cnc2sc(-c3cccc(Cl)c3)nn12`, for which the IC50 was greater than 100 µM.
As for `O=c1c(-n2ccc3ccccc32)cnc2sc(-c3ccccc3)nn12`, the IC50 was greater than 100 µM.
As to `O=c1c(-n2ccc3ccccc32)cnc2sc(-c3ccccc3Cl)nn12`, the IC50 is greater than 100 µM.
For the compound `O=c1c(-n2ccc3ccccc32)cnc2oc(-c3ccc(Br)cc3)nn12`, the inhibition entry is “Dose-dependent effect” and the IC50 worked out at 90.5 µM.
Take `O=c1c(-n2ccc3ccccc32)cnc2sc(-c3cccc(Br)c3)nn12`: the IC50 is greater than 100 µM.
Still for that read-out and setting: next, `Cc1cc2ccccc2n1-c1cnc2sc(-c3ccc(Br)cc3)nn2c1=O`: greater than 100 µM; `Cc1cc2ccccc2n1-c1cnc2sc(-c3ccccc3)nn2c1=O`: greater than 100 µM; `Nc1ccn([C@@H]2O[C@H](CO)[C@@H](O)C2(F)F)c(=O)n1` [GEMCITABINE]: greater than 500 µM.
Same read-out and setting: then `Cc1cc2ccccc2n1-c1cnc2sc(-c3ccccc3Cl)nn2c1=O`, with greater than 100 µM.
With `Cc1cc2ccccc2n1-c1cnc2oc(-c3ccc(Cl)cc3)nn2c1=O`, the inhibition entry is “Dose-dependent effect” and the IC50 came out at 40 µM.
The matching figures for `O=c1c(-n2ccc3ccccc32)cnc2oc(-c3ccccc3)nn12`: “Dose-dependent effect” and 21.1 µM.
The matching figures for `O=c1c(-n2ccc3ccccc32)cnc2oc(-c3ccccc3Cl)nn12`: “Dose-dependent effect” and 7.7 µM.
Turning to `O=c1c(-n2ccc3ccccc32)cnc2sc(-c3ccc(Br)cc3)nn12`, the IC50 was greater than 100 µM.
